Measurements taken from ChEMBL document CHEMBL4118103, “Synthesis and Bioactivity Investigation of the Individual Components of Cyclic Lipopeptide Antibiotics” (J Med Chem, 2018).
Values after ≈ are worked out from the molar mass of the structure shown. Bridge positions count the residues as written; N and C are the ends. Square brackets hold non-standard residues; d marks the D form. Peptide text beside a SMILES is read from it. * marks the point of attachment. X1 = CC[C@H](C)CCCCC(=O)*; dDab = NCC[C@@H](N)C(=O)O; Dab = NCC[C@H](N)C(=O)O; Nva = CCC[C@H](N)C(=O)O

Tests used:
Escherichia coli [1] = assay: Antibacterial activity against Escherichia coli ATCC 25922 after 18 hrs by agar dilution method; format: functional; conditions: ATCC 25922, 18 h
How it was run: (§1)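 Serial two-fold agar dilution per CLSI; bacteria cultured in Mueller-Hinton broth, inoculum about 10^4 cfu/spot; final concentrations 0.03-128 µg/mL; plates incubated 35 °C for 18 h. MIC = lowest concentration preventing visible growth; representative of at least two independent experiments, a third run when the two disagreed.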

Escherichia coli [2] = assay: Antibacterial activity against extended-spectrum beta-lactamase producing Escherichia coli isolate 14-11 after 18 hrs by agar dilution method; format: functional; conditions: isolate 14-11, 18 h; how it was run: as §1
Klebsiella pneumoniae [3] = assay: Antibacterial activity against extended-spectrum beta-lactamase producing Klebsiella pneumoniae 700603 after 18 hrs by agar dilution method; format: functional; conditions: Klebsiella pneumoniae, 700603, 18 h; how it was run: as §1
Klebsiella pneumoniae [4] = assay: Antibacterial activity against NDM-1 producing Klebsiella pneumoniae ATCC BAA-2146 after 18 hrs by agar dilution method; format: functional; conditions: ATCC BAA-2146, 18 h; how it was run: as §1
Pseudomonas aeruginosa = assay: Antibacterial activity against Pseudomonas aeruginosa ATCC 27853 after 18 hrs by agar dilution method; format: functional; conditions: ATCC 27853, 18 h; how it was run: as §1
Acinetobacter baumannii = assay: Antibacterial activity against Acinetobacter baumannii ATCC 19606 after 18 hrs by agar dilution method; format: functional; conditions: ATCC 19606 = CIP 70.34 = JCM 6841, 18 h; how it was run: as §1
[5] = Cytotoxicity against African green monkey Vero cells after 72 hrs by MTT assay; format: cell-based; conditions: chlorocebus sabaeus, Vero cells
How it was run: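 Vero cells seeded at 2x10^3 cells/well, incubated 24 h at 37 °C, 5% CO2, then exposed to compound 72 h; MTT added for 2 h, medium removed, formazan dissolved in DMSO, absorbance read at 570 nm. Viability relative to untreated cells (100%); CC50 as mean ± SD of three independent experiments, each in triplicate.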

[6] = Acute toxicity in iv dosed ICR mouse assessed as survival measured daily for 7 days; format: organism-based; conditions: in vivo
How it was run: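 ICR mice, 18 to 22 g, 4 weeks old, 10 per group (5 male, 5 female). Four to five intravenous dose groups per compound. Survival recorded daily for 7 days. LD50 (dose per kg body weight lethal to 50%) calculated by the Bliss method. LD50 values compared by one-way ANOVA.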

Mus musculus [7] = assay: Nephrotoxicity in ICR mouse assessed as tubular dilation at 2.5 mg/kg, iv bid for 7 days measured after 2 hrs post last dose by hematoxylin and eosin staining based assay; format: toxicity, organism-based; conditions: in vivo
How it was run: (§2)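 ICR mice, 18-22 g, 4 weeks old, n=8 per group (4 male, 4 female); component in saline (0.25 mg/mL, kept at 4 °C) given iv at 2.5 mg/kg twice daily, 8 h apart, for 7 days. Kidneys taken 2 h after last dose, formalin-fixed, paraffin-embedded, sectioned, H&E stained and examined by light microscopy; saline controls included.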

Mus musculus [8] = assay: Nephrotoxicity in ICR mouse assessed as induction of prominent nuclei at 2.5 mg/kg, iv bid for 7 days measured after 2 hrs post last dose by hematoxylin and eosin staining based assay; format: toxicity, organism-based; conditions: in vivo; how it was run: as §2
Mus musculus [9] = assay: Nephrotoxicity in ICR mouse assessed as pale tubular casts at 2.5 mg/kg, iv bid for 7 days measured after 2 hrs post last dose by hematoxylin and eosin staining based assay; format: toxicity, organism-based; conditions: in vivo; how it was run: as §2

| SMILES | MIC (Escherichia coli [1]) [µg/mL] | MIC (Escherichia coli [2]) [µg/mL] | MIC (Klebsiella pneumoniae [3]) [µg/mL] | MIC (Klebsiella pneumoniae [4]) [µg/mL] | MIC (Pseudomonas aeruginosa) [µg/mL] | MIC (Acinetobacter baumannii) [µg/mL] | CC50 at 72 h [5] [µg/mL] | LD50 at 168 h [6] [mg/kg] | Activity (Mus musculus [7]) | Activity (Mus musculus [8]) | Activity (Mus musculus [9]) |
| --- | --- | --- | --- | --- | --- | --- | --- | --- | --- | --- | --- |
| CC[C@H](C)[C@@H]1NC(=O)[C@@H](CC(C)C)NC(=O)[C@H](CCN)NC(=O)[C@@H](NC(=O)[C@H](CCN)NC(=O)[C@@H](NC(=O)[C@H](CCN)NC(=O)CCCCC(C)C)[C@@H](C)O)CCNC(=O)[C@H]([C@@H](C)O)NC(=O)[C@H](CCN)NC(=O)[C@H](CCN)NC1=O | 1 (≈ 0.865 µM) | 0.5 (≈ 0.433 µM) | 0.5 (≈ 0.433 µM) | 1 (≈ 0.865 µM) | 2 (≈ 1.73 µM) | 1 (≈ 0.865 µM) | 199 (≈ 172 µM) | 12.9 |  |  |  |
| CC(C)CCCCC(=O)N[C@@H](CCN)C(=O)N[C@H](C(=O)N[C@@H](CCN)C(=O)N[C@H]1CCNC(=O)[C@H]([C@@H](C)O)NC(=O)[C@H](CCN)NC(=O)[C@H](CCN)NC(=O)[C@H]([C@@H](C)O)NC(=O)[C@@H](CC(C)C)NC(=O)[C@H](CCN)NC1=O)[C@@H](C)O | 0.5 (≈ 0.437 µM) | 0.25 (≈ 0.219 µM) | 0.5 (≈ 0.437 µM) | 0.5 (≈ 0.437 µM) | 0.5 (≈ 0.437 µM) | 1 (≈ 0.875 µM) | 276 (≈ 241 µM) | 13 | Non-Toxic | Non-Toxic | Non-Toxic |
| CC[C@H](C)CCCCC(=O)N[C@@H](CCN)C(=O)N[C@H](C(=O)N[C@@H](CCN)C(=O)N[C@H]1CCNC(=O)[C@H]([C@@H](C)O)NC(=O)[C@H](CCN)NC(=O)[C@H](CCN)NC(=O)[C@H]([C@@H](C)O)NC(=O)[C@@H](CC(C)C)NC(=O)[C@H](CCN)NC1=O)[C@@H](C)O (X1-[Dab]T[Dab][Dab][Dab][dL]T[Dab][Dab]T; lactam 4-C) | 0.25 (≈ 0.216 µM) | ≤ 0.03 | 0.25 (≈ 0.216 µM) | 0.5 (≈ 0.432 µM) | 1 (≈ 0.864 µM) | 0.5 (≈ 0.432 µM) | 96 (≈ 82.9 µM) | 11.4 |  |  |  |
| CCC[C@@H]1NC(=O)[C@@H](CC(C)C)NC(=O)[C@H](CCN)NC(=O)[C@@H](NC(=O)[C@H](CCN)NC(=O)[C@@H](NC(=O)[C@H](CCN)NC(=O)CCCC[C@@H](C)CC)[C@@H](C)O)CCNC(=O)[C@H]([C@@H](C)O)NC(=O)[C@H](CCN)NC(=O)[C@H](CCN)NC1=O (X1-[Dab]T[Dab][Dab][Dab][dL][Nva][Dab][Dab]T; lactam 4-C) | 1 (≈ 0.865 µM) | 1 (≈ 0.865 µM) | 2 (≈ 1.73 µM) | 1 (≈ 0.865 µM) | 1 (≈ 0.865 µM) | 1 (≈ 0.865 µM) | 109 (≈ 94.3 µM) |  |  |  |  |
| CC[C@H](C)CCCCC(=O)N[C@@H](CCN)C(=O)N[C@H](C(=O)N[C@H](CCN)C(=O)N[C@H]1CCNC(=O)[C@H]([C@@H](C)O)NC(=O)[C@H](CCN)NC(=O)[C@H](CCN)NC(=O)[C@H]([C@@H](C)O)NC(=O)[C@@H](CC(C)C)NC(=O)[C@H](CCN)NC1=O)[C@@H](C)O (X1-[Dab]T[dDab][Dab][Dab][dL]T[Dab][Dab]T; lactam 4-C) | 0.5 (≈ 0.432 µM) | 1 (≈ 0.864 µM) | 1 (≈ 0.864 µM) | 1 (≈ 0.864 µM) | 1 (≈ 0.864 µM) | 1 (≈ 0.864 µM) | 145 (≈ 125 µM) |  |  |  |  |
| CC[C@H](C)CCCCC(=O)N[C@@H](CCN)C(=O)N[C@H](C(=O)N[C@H](CO)C(=O)N[C@H]1CCNC(=O)[C@H]([C@@H](C)O)NC(=O)[C@H](CCN)NC(=O)[C@H](CCN)NC(=O)[C@H]([C@@H](C)O)NC(=O)[C@@H](CC(C)C)NC(=O)[C@H](CCN)NC1=O)[C@@H](C)O (X1-[Dab]T[dS][Dab][Dab][dL]T[Dab][Dab]T; lactam 4-C) | 0.12 (≈ 0.105 µM) | 0.25 (≈ 0.218 µM) | 1 (≈ 0.874 µM) | 0.5 (≈ 0.437 µM) | 2 (≈ 1.75 µM) | 0.06 (≈ 0.0524 µM) | 189 (≈ 165 µM) |  |  |  |  |
